Laboratory results: ChEMBL document CHEMBL1152253, “Inhibition of the CRM1-mediated nucleocytoplasmic transport by N-azolylacrylates: structure-activity relationship and mechanism of action” (Bioorg Med Chem, 2008)
≈ marks a conversion by molar mass, not a printed value. Calls of active or inactive are those of the source. No cut-off for these calls is given here.

Legend:
[1] = target: Exportin-1 (Homo sapiens) (UniProt O14980); experiment: Inhibition of CRM1-mediated nucleocytoplasmic transport of HIV1 RevM5 mutant in human HeLa cells assessed as HIV1 RevM5-GFP nuclear localization at 10 ug/ml after 2 hrs by fluorescence microscopy; format: cell-based
Exportin-1 (Homo sapiens), sequence (O14980 whole entry): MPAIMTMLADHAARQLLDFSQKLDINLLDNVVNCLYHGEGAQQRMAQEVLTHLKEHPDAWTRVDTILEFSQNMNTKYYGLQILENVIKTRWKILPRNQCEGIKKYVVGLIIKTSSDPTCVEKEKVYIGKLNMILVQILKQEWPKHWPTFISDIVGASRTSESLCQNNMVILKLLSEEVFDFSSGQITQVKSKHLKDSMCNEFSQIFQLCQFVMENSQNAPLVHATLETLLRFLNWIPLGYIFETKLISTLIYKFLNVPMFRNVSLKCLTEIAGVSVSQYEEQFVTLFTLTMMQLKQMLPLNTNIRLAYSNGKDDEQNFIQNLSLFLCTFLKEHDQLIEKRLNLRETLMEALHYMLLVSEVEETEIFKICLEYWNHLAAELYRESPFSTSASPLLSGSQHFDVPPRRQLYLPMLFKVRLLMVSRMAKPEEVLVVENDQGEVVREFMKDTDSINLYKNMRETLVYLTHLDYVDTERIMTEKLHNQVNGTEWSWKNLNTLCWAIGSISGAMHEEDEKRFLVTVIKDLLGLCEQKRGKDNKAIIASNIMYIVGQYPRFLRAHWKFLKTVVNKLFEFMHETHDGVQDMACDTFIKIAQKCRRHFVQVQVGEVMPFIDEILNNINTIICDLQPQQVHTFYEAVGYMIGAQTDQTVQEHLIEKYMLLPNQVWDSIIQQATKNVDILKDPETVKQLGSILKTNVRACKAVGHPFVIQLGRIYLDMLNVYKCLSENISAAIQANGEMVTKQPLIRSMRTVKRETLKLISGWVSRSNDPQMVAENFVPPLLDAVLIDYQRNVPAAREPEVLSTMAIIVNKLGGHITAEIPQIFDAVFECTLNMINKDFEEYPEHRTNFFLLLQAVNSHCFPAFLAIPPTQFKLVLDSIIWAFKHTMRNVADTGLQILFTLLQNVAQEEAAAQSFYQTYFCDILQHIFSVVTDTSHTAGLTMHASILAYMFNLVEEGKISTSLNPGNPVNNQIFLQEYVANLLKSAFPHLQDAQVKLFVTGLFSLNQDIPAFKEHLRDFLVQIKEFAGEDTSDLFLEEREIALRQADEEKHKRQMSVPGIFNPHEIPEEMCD
Outline: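 HeLa cells, grown in DMEM with 10% heat-inactivated FCS, 2 mM L-glutamine, 0.1% bicarbonate and gentamicin, were plated on glass-bottom dishes and transfected to express RevM5-GFP. RevM5-GFP is a Rev mutant that stays cytoplasmic but can still enter the nucleus. Compound was added, and after 2 h cellular RevM5-GFP distribution, nuclear versus cytoplasmic, was read by fluorescence microscopy with DIC images.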

HeLa [2] = experiment: Inhibition of Rev-BFP/CRM1Cys528Ser-EYFP mutant interaction in human HeLa cells assessed as Rev-BFP/CRM1Cys528Ser-EYFP nuclear colocalization at 10 ug/mL after 2 hrs by fluorescence microscopy; format: cell-based
Outline: (§1)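 HeLa cells were co-transfected with Rev-BFP and the EYFP-CRM1 Cys528 mutant. One day after transfection they were washed with PBS and treated with compound in complete DMEM. Co-localization was followed by live-cell confocal microscopy at 30, 120 and 180 min and 24 h.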

HeLa [3] = experiment: Inhibition of Rev-BFP/CRM1-EYFP interaction in human HeLa cells assessed as Rev-BFP/CRM1-EYFP nuclear colocalization at 10 ug/mL after 120 mins by fluorescence microscopy; format: cell-based
Outline: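 HeLa cells on glass-bottom dishes, about 50% confluent, were co-transfected with Rev-BFP and CRM1-EYFP. One day later cells were washed with PBS and treated with compound in complete DMEM. Nucleolar co-localization of CRM1-EYFP with Rev was examined by live confocal microscopy at 30, 120 and 180 min and 24 h.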

[4] = target: Exportin-1 (Homo sapiens) (UniProt O14980); experiment: Inhibition of CRM1-mediated nucleocytoplasmic transport of RevM5 mutant in HEK293 cells assessed as RevM5-GFP nuclear localization at 2 ug/ml after 2 hrs by fluorescence microscopy; format: cell-based
Outline: (§2)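 HEK 293T cells in 96-well trays were transfected with pRevM5-GFP by calcium phosphate, and compound was added one day later. RevM5-GFP distribution was scored by fluorescence microscopy 2 h after addition. Mainly nuclear localization was scored positive; cytoplasmic localization was scored negative.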

[5] = tested on: Human immunodeficiency virus 1; experiment: Antiviral activity against HIV1 3B infected in human OM10.1 cells assessed as inhibition of TNF-alpha-induced viral p24 production at 5 ug/mL after 48 hrs by ELISA; format: functional; parameters: scale not given: the % may be the effect or the level left
Outline: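 OM10.1 cells chronically infected with HIV-1(IIIB), grown in RPMI 1640 with 10% FCS, were washed twice to remove cell-free virus and seeded at 120,000 cells/well with compound. Cultures were stimulated with 1 ng/ml TNF-α and incubated 48 h at 37 °C. Supernatant p24 was measured by ELISA.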

[6] = Cytotoxicity against HIV1 3B infected human OM10.1 cells at 10 ug/mL after 48 hrs by MTT assay; format: cell-based
Outline: (§3)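 Cytotoxicity was read by MTT viability staining on the same TNF-α-stimulated (1 ng/ml), twice-washed HIV-1(IIIB) chronically infected OM10.1 cultures (120,000 cells/well). Compound was present throughout the 48 h incubation at 37 °C.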

[7] = tested on: Human immunodeficiency virus 1; experiment: Antiviral activity against HIV1 NL4-3 infected in HEK293T cells assessed as inhibition of virion-associated p24 antigen production after 24 hrs by ELISA; format: functional, organism-based
Outline: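 HEK 293T cells in DMEM with 10% heat-inactivated FCS were transfected with the HIV-1 molecular clone NL4-3 by calcium phosphate. Compounds were added at a range of concentrations. Virus-associated p24 antigen in the supernatant was measured by ELISA 24 h after compound addition.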

[8] = Cytotoxicity against HIV1 3B infected human OM10.1 cells at 20 ug/mL after 48 hrs by MTT assay; format: cell-based; outline: as §3
[9] = target: Exportin-1 (Homo sapiens) (UniProt O14980); experiment: Inhibition of CRM1-mediated nucleocytoplasmic transport of RevM5 mutant in HEK293 cells assessed as RevM5-GFP nuclear localization at 10 ug/ml after 2 hrs by fluorescence microscopy; format: cell-based; outline: as §2
[10] = target: Exportin-1 (Homo sapiens) (UniProt O14980); experiment: Inhibition of CRM1-mediated nucleocytoplasmic transport of RevM5 mutant in HEK293 cells assessed as RevM5-GFP nuclear localization at 0.08 ug/ml after 2 hrs by fluorescence microscopy; format: cell-based; outline: as §2
[11] = target: Exportin-1 (Homo sapiens) (UniProt O14980); experiment: Inhibition of CRM1-mediated nucleocytoplasmic transport of RevM5 mutant in HEK293 cells assessed as RevM5-GFP nuclear localization at 0.4 ug/ml after 2 hrs by fluorescence microscopy; format: cell-based; outline: as §2
HeLa [12] = experiment: Inhibition of Rev-BFP/CRM1Cys528Ser-EYFP mutant interaction in human HeLa cells assessed as Rev-BFP/CRM1Cys528Ser-EYFP nuclear colocalization after 2 hrs by fluorescence microscopy; format: cell-based; outline: as §1

Compound	Activity [1]	Activity (HeLa [2])	Activity (HeLa [3])	Activity [4]	Activity [5]	Activity [6]	EC50 ([7]; Human immunodeficiency virus 1, NL4-3, HEK-293T)	Activity [8]	Activity [9]	Activity [10]	Activity [11]	Activity ([7]; HEK-293T)	Activity (HeLa [12])
CCOC(=O)/C=C\n1nnc(-c2cccc(Cl)c2)n1	Active	inactive	Active	Active	94%	Toxic	0.2 µg/mL (≈ 0.718 µM)	Toxic	Active	inactive			
Clc1cccc(-c2nnn[nH]2)c1	inactive			inactive					inactive	inactive	inactive	inactive	inactive
